Data as given in the RNAGym collection of RNA variant scans (doi:10.1038/s41586-018-0170-7).

B1: tRNA (parent)
chain: GUUCCGUUGGCGUAAUGGUAACGCGUCUCCCUCCUAAGGAGAAGACUGCGGGUUCGAGUCCCGUACGGAACG

Variants of: B1
Assay: yeast fitness, log relative to wild type (ln ratio); higher = fitter; tRNA-Arg(CCU), competitive growth, 37 C, 1 M NaCl
Outline: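 Genotype fitness is expressed as the natural log of its generations over those of the wild type. Each pool of the tRNA-Arg(CCU) variant library, carried on a HIS3 centromeric plasmid in BY4742 lacking the chromosomal gene, came from one of two independent transformations and grew 4 generations in SC-HIS at 30 °C before ~6.5 generations (~26.5 h) in SC-HIS 1M NaCl at 37 °C. Generation numbers used OD-scaled log2 output/input frequencies from 125 bp paired-end Illumina sequencing, combined across replicates by inverse-variance weighting.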

| Variant | yeast fitness (ln) |
| --- | --- |
| G1A U2G G6U C46U A69G A70G | -0.247 |
| U2C G6A A43C A69G A70G C71U | -0.153 |
| G1A A43C C46U C66A C71U | -0.139 |
| G1A U2G C27U A43C C46U A69G C71U | -0.239 |
| G1A G6A C46U A69G A70G | -0.123 |
| G1A U2G G6A C46U | -0.0789 |
| G6A C27U A43C C46U C66U A69G A70G | -0.369 |
| G1A G6U A43C C46U C66U A69G A70U C71U | -0.429 |
| G1A G6A C27U A43C C46U C66A A70U C71U | -0.209 |
| A43C C66A | -0.0164 |
| G1A C27U C46U A70U | -0.088 |
| U2C A43C C66U A69G A70U | -0.263 |
| G1A A43C A70G | -0.159 |
| G6A C46U C66U A69G | -0.0205 |
| G1A U2G G6U C46U A69G A70G C71U | -0.309 |
| U2C C27U C46U C66A A69G A70U C71U | -0.387 |
| G1A U2C G6A A43C C46U C66U | -0.085 |
| U2G A43C C46U C66A A69G A70G C71U | -0.21 |
| C46U A70G C71U | -0.0663 |
| G1A C27U A43C C66U A69G A70G C71U | -0.371 |
| U2C G6U A43C C66A A70G | -0.0246 |
| G1A U2C G6A A43C C46U C66U C71U | -0.246 |
| G1A G6A C27U C46U A69G A70G | -0.224 |
| U2G C27U C46U C66A A69G A70U | -0.0493 |

| Variant | yeast fitness (ln) |
| --- | --- |
| G6A A43C A70G C71U | -0.283 |
| G6U A69G A70U | -0.145 |
| G1A U2C A70U | -0.096 |
| U2C G6A C27U C66U A69G A70G | -0.0504 |
| G1A G6U C46U C66A C71U | 0.0017 |
| G1A G6U A70G C71U | -0.148 |
| G1A U2G C27U A70U | -0.33 |
| U2C A43C C46U C66U A70U C71U | -0.198 |
| U2C G6A C27U C46U C66A C71U | -0.101 |
| G1A U2C A43C C46U C66U A70U | -0.132 |
| C27U C46U C66A A69G C71U | -0.262 |
| C27U A43C C46U C66A A70U C71U | -0.301 |
| U2G G6U A43C C46U C66A A69G C71U | -0.462 |
| G1A C27U C46U C66A A70G C71U | -0.187 |
| G1A U2G G6U C27U A43C A69G C71U | -0.479 |
| G1A G6U A43C C46U C66A | -0.278 |
| U2G G6A C27U C46U C66U | -0.206 |
| G1A A43C C66U A70G C71U | -0.235 |
| U2G G6U A43C C46U C66U A69G C71U | -0.487 |
| U2C G6U C27U C71U | -0.147 |
| U2C C27U C66U A69G A70G | -0.185 |
| G6A C27U A43C C46U A69G C71U | -0.344 |
| G1A U2G A43C A70G C71U | -0.207 |
| U2G G6A C27U A43C A70U C71U | -0.242 |

| Variant | yeast fitness (ln) |
| --- | --- |
| G1A U2C G6A C46U C66U A69G A70U C71U | -0.339 |
| U2C G6A C46U C66A A69G A70G C71U | -0.258 |
| U2G G6U A43C C66A C71U | -0.324 |
| U2C G6U C27U C66A | -0.24 |
| U2G G6U A43C C71U | -0.17 |
| U2C G6U C46U C66U | -0.12 |
| G1A U2G G6A A43C A69G C71U | -0.506 |
| U2G G6U A43C C66U A70G | -0.338 |
| G1A C27U A43C C46U A69G C71U | -0.109 |
| G6A A43C C46U C66A C71U | -0.229 |
| U2G A43C C66A A70G C71U | -0.237 |
| G1A C46U A69G A70G C71U | -0.0298 |
| G1A A43C C46U A70U | -0.0611 |
| U2G G6U C46U C66U A69G A70U | -0.264 |
| G1A U2C G6U C46U A69G A70U C71U | -0.249 |
| G1A C27U A70U C71U | -0.34 |
| U2C G6U C27U C66A A70U | -0.16 |
| U2C C66A | 0.0749 |
| G1A U2G A43C C46U C66U A70U C71U | -0.242 |
| G1A G6A C27U C46U A70U | -0.164 |
| G6A C46U C66A A69G A70U | -0.178 |
| G6A C27U A43C C46U C66U A69G A70U | -0.306 |
| U2C C27U A43C A69G A70U | -0.136 |
| G1A U2G C46U C66U A69G C71U | -0.318 |

| Variant | yeast fitness (ln) |
| --- | --- |
| G1A U2C G6A C46U C66U A70U C71U | -0.0901 |
| U2G A43C C66A C71U | -0.267 |
| U2C G6U C27U C66U A70U C71U | -0.35 |
| G1A U2G C27U A43C C46U A69G A70G | -0.22 |
| G1A U2C G6U C27U C46U C66U A70U C71U | -0.284 |
| G1A U2C G6A C27U A43C C46U C66U A69G A70G | -0.0972 |
| G1A G6A C46U A69G A70U C71U | -0.256 |
| U2C G6A A43C C66U A70U C71U | -0.305 |
| C27U C46U A69G A70G C71U | -0.298 |
| U2C G6A A43C C46U C66A A70U C71U | -0.0318 |
| G1A G6U C66A A70U | -0.0574 |
| G1A U2C C27U C46U C66U A70G | -0.242 |
| G1A U2C A43C C46U C66A A70G C71U | -0.0667 |
| G1A U2G A43C C46U C66U A69G A70G | -0.254 |
| G6A A43C C66U C71U | -0.335 |
| G1A U2C G6A C46U A70G C71U | -0.00868 |
| G1A U2G G6A A43C C46U C66U A70U C71U | -0.086 |
| G1A U2G G6U C27U A43C A69G A70G | -0.326 |
| G6U C27U C66U A70G | -0.288 |
| U2G G6U A43C C66U A69G A70G C71U | -0.411 |
| U2G G6U C27U C66A A69G A70G C71U | -0.25 |
| G1A U2C G6A C46U C66U | -0.16 |
| G1A U2G G6U A70U | -0.166 |
| G1A U2G G6U A43C C46U A70G C71U | -0.338 |

| Variant | yeast fitness (ln) |
| --- | --- |
| G1A U2C C46U C66A A70U | -0.0262 |
| U2G G6U C27U A43C C66A | -0.0341 |
| G1A U2G C27U C46U C66U A69G C71U | -0.307 |
| C27U C66U C71U | -0.173 |
| G6U A43C C46U C66A A69G A70G C71U | -0.167 |
| G1A U2G G6A C66U C71U | -0.146 |
| G1A U2G A43C C46U C66U C71U | -0.223 |
| U2G G6U C46U C66U A69G C71U | -0.252 |
| G6U A43C C66U C71U | -0.422 |
| G1A U2G G6U C27U C66A A70U | -0.27 |
| U2G G6A A43C C46U C66U A70U | -0.000672 |
| G1A G6U A43C C66U | -0.232 |
| C27U A43C A70G | -0.0631 |
| G1A U2C C27U A43C C46U A69G C71U | -0.167 |
| G1A C66U A69G A70G C71U | -0.217 |
| U2G G6A A43C C66U A69G A70U | -0.235 |
| C27U C66U | -0.134 |
| G1A G6A C27U A70G C71U | -0.332 |
| U2G G6A C71U | -0.0566 |
| U2G C27U C46U | -0.0742 |
| G1A U2C G6U C66U A69G A70G C71U | -0.221 |
| G1A U2G C27U C46U C66A A69G A70U C71U | -0.476 |
| G1A U2G A70U C71U | 0.00659 |
| G1A U2G G6U A43C A70U | -0.257 |

| Variant | yeast fitness (ln) |
| --- | --- |
| C46U C66A A70U | 0.00705 |
| U2G G6A A43C C46U A69G A70G C71U | -0.226 |
| U2G A69G C71U | -0.101 |
| U2G G6A C66A C71U | -0.139 |
| G1A U2C G6U C46U A70G | -0.239 |
| C46U A70U | 0.00508 |
| G1A U2G C27U A43C C46U C66A A70U C71U | -0.35 |
| G1A C71U | -0.0163 |
| A43C C71U | -0.038 |
| G6A C27U A43C C66U A69G A70G | -0.374 |
| G1A U2C G6U C27U A43C C46U C66U A69G A70G | -0.279 |
| U2G C27U C46U A70U C71U | -0.0474 |
| U2C G6U C27U C46U C66A A69G A70G | -0.035 |
| G6A C46U C66U A70U C71U | -0.423 |
| G6A A43C C46U C66U A69G A70G C71U | -0.24 |
| U2G C46U A69G | -0.208 |
| G1A U2G G6A C27U C46U C71U | -0.182 |
| G6A C66A A69G A70G | -0.159 |
| U2G G6U C27U A43C C46U C66U | -0.262 |
| U2C C27U C66U A70G C71U | -0.172 |
| G1A G6A A43C C46U C66U | -0.295 |
| U2G G6A C27U A43C C46U C66A A70U C71U | -0.331 |
| U2C G6U C46U C66U A69G A70U C71U | -0.282 |
| U2G C27U C66U A70G | -0.147 |

| Variant | yeast fitness (ln) |
| --- | --- |
| U2G G6A A43C C46U A69G C71U | -0.206 |
| G6U C27U C66U A69G | -0.276 |
| G1A U2G G6U C46U C66A C71U | -0.179 |
| G1A U2C G6U C27U C46U A70G C71U | -0.203 |
| G1A G6U A43C A69G A70G | -0.54 |
| G6A C71U | -0.23 |
| G1A U2G G6A A70U C71U | -0.0851 |
| G6U C27U C46U A69G C71U | -0.314 |
| U2C G6U C27U A70U | -0.153 |
| C27U A43C C46U C66U A69G A70G C71U | -0.18 |
| U2G G6A C27U C66A C71U | -0.216 |
| U2C G6A C27U C46U A70G | -0.0764 |
| G1A G6A A70U | -0.0929 |
| G1A U2C G6A A43C A70U | -0.113 |
| G1A G6U A43C C46U C66U A70G C71U | -0.278 |
| U2G G6A C66A A70U C71U | -0.123 |
| G6A C46U C66A A70U | -0.0387 |
| U2C G6U A43C C46U C66U A70G | -0.0851 |
| U2G G6A C66A A70U | -0.178 |
| G1A A70G C71U | -0.0244 |
| G1A G6A C27U A43C C46U C66A A70U | -0.192 |
| G1A C66A | 0.0139 |
| G6A C27U A43C C66U A69G | -0.373 |
